Source: ChEMBL document CHEMBL1142117, “Triterpene saponins from Bacopa monnieri and their antidepressant effects in two mice models” (2007)
Calls of active or inactive are those of the source. The calls are words filed in the database; no cut-off is given here.

Columns and labels:
Mus musculus [1] = assay: Antidepressant activity in ICR mouse assessed as reduction of immobility time at 50 mg/kg, po after 5 days by forced swimming test; assay type: functional; set-up: scale not given: the % may be the effect or the level left
Procedure, shortened: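 Male ICR mice (18-22 g), housed a week on 12:12 h light-dark cycle; saponins suspended in 0.3% CMCNa, given orally once daily for 5 days; vehicle controls 5 days, fluoxetine (10 mg/kg) once on day 5. 1 h after last dose, mouse placed in water (24 °C, 10 cm deep) 6 min; immobility scored over final 4 min by blinded observer; n=10; means ± SEM, ANOVA/Dunnett.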

Mus musculus [2] = assay: Antidepressant activity in ICR mouse assessed as reduction of immobility time at 50 mg/kg, po after 5 days by tail suspension test; assay type: functional; set-up: scale not given: the % may be the effect or the level left
Procedure, shortened: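 Male ICR mice (18-22 g); compounds in 0.3% CMCNa dosed orally daily for 5 days, fluoxetine (10 mg/kg) once on day 5, vehicle group 5 days. One hour after day-5 dose, mouse hung by tail from lever 30 cm high for 6 min; immobility in later 4 min recorded by observer; n=10; one-way ANOVA then Dunnett's t-test.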

Mus musculus [3] = assay: Spontaneous motor activity in ICR mouse at 50 mg/kg, po; assay type: functional, organism-based; set-up: dose 50 mg/kg
Procedure, shortened: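 Locomotion of male ICR mice measured 1 h after day-5 oral dose (0.3% CMCNa suspension, daily for 5 days) with an automated activity meter in an open field (35 cm diameter); 3 min adaptation, then counts over 6 min; n=10; means ± SEM compared with vehicle by ANOVA/Dunnett.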

Structure (SMILES)	Activity (Mus musculus [1]) [%]	Activity (Mus musculus [2]) [%]	Activity (Mus musculus [3])
CC(C)=C[C@@H]1CO[C@]23C[C@@]4(CO2)[C@@H](CC[C@@H]2[C@@]5(C)CC[C@H](O[C@H]6OC[C@H](O)[C@H](O[C@H]7O[C@H](CO)[C@H](O)[C@H](O)[C@H]7O)[C@H]6O[C@@H]6O[C@@H](CO)[C@H](O)[C@H]6O)C(C)(C)[C@@H]5CC[C@]24C)[C@H]3[C@@]1(C)O [BACOPASAPONSIN C]	63	47	inactive
CC(C)=CC1C[C@](C)(O)[C@@H]2[C@@H]3CC[C@@H]4[C@@]5(C)CC[C@H](O[C@@H]6OC[C@H](O)[C@H](O[C@@H]7O[C@H](CO)[C@@H](O)[C@H](O)[C@H]7O)[C@H]6O[C@@H]6O[C@@H](CO)[C@H](O)[C@H]6O)C(C)(C)[C@@H]5CC[C@@]4(C)[C@]34CO[C@@]2(C4)O1 (some centres undefined) [BACOPASIDE VII]	20	8	inactive
CC(C)=C[C@@H]1CO[C@]23C[C@@]4(CO2)[C@@H](CC[C@@H]2[C@@]5(C)CC[C@H](O[C@H]6OC[C@H](O)[C@H](O[C@H]7O[C@H](COS(=O)(=O)O)[C@@H](O)[C@H](O)[C@H]7O)[C@H]6O[C@@H]6O[C@@H](CO)[C@H](O)[C@H]6O)C(C)(C)[C@@H]5CC[C@]24C)[C@H]3[C@@]1(C)O [BACOPASIDE I]	75	61	inactive
